Consider 15 compounds from ChEMBL document CHEMBL1123508, “Relationship between lipophilic character and urinary excretion of nitroimidazoles and nitrothiazoles in rats” (J Med Chem, 1986).

What is called logP is a log measure of how a compound divides between an organic and an aqueous phase.

For series [1], the system named is Rattus norvegicus. Kind of series: The total 36 hr urinary excretion of unchanged compound reported as log (percent X 10) of the administered dose. As to conditions: in vivo.
For series [2] the following is noted: octanol/water.
The nature of series [3]: The amount of unchanged compound detected in urine collected at 0-18 hr after treatment. As to conditions: rat.
The test system of series [4] is Rattus norvegicus. Kind of series: The total 72 hr urinary excretion of unchanged compound reported as log (percent X 10) of the administered dose. The conditions noted are these: in vivo.
The test system of series [5] is Rattus norvegicus. The series is described as follows: The total 18 hr urinary excretion of unchanged compound reported as log (percent X 10) of the administered dose. The conditions noted are these: in vivo.
The test system of series [6] is Rattus norvegicus. Kind of series: The total 54 h urinary excretion of unchanged compound reported as log (percent X 10) of the administered dose. The conditions noted are these: in vivo.
The nature of series [7]: The amount of unchanged compound in urine collected at 0-72 h after treatment. As to conditions: rat.
Series [8] can be described thus: The amount of unchanged compound in urine collected at 0-36 hr after treatment. As to conditions: rat.
A short description of series [9]: The amount of unchanged compound in urine collected at 0-54 hr after treatment. The conditions noted are these: rat.
The test system of series [10] is Rattus norvegicus. The series is described as follows: The total 18 hr urinary excretion of the unchanged form of compound in urine was reported as log (percent X 10) of the administered dose by HPLC technique. The format is ADME, organism-based. As to conditions: in vivo. In a few lines: (§1)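 Female Sprague-Dawley rats (200 ± 20 g) on chow diet, three per compound, dosed ip in Me2SO (50 μmol mL⁻¹ kg⁻¹). Urine pooled over 0-18 h. One mL urine was spiked with internal standard and extracted, the residue was taken up in 200 μL methanol, and 10-20 μL was injected for HPLC of the unchanged drug. Values expressed as log (percent × 10) of dose.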

Series [11] in a line: The amount of the unchanged form of compound detected in the urine samples collected at 0-18 hr after the treatment by HPLC technique. The class given is ADME, organism-based. The conditions noted are these: rat, read-out: Amount excreted. In a few lines: as §1
The nature of series [12]: Partition coefficient (logP). The conditions noted are these: octanol/water.

For `Cc1ncc([N+](=O)[O-])n1CC(=O)N1CCN(C(=O)Cn2c([N+](=O)[O-])cnc2C)CC1`, the “Log BR” value was found to be 2.27 in the series on Rattus norvegicus [1], 2.27 in the series with Rattus norvegicus [4], 2.155 with Rattus norvegicus [5] and 2.27 in the series on Rattus norvegicus [6]. The “Log k'” value in [2] was 0.028. Moreover, the dose excreted in series [3] worked out at 14.3%; in [7], 18.6%; in [8], 18.6%; in series [9], 18.6%.
In the case of `Cn1c([N+](=O)[O-])cnc1C=O`, in the series on Rattus norvegicus [10], the “log(10 × % of dose excreted unchanged in urine)” value was 2.023. Moreover, the “Log BR” value in the series with Rattus norvegicus [1] is given as 2.477; in the series on Rattus norvegicus [4] it was 2.477; in the series on Rattus norvegicus [5], 2.025; in the series on Rattus norvegicus [6], 2.477. The “Log k'” value in series [2] is given as -0.067. Moreover, the dose excreted worked out at 10.4% in series [11]; 10.6% in series [3]; 29.9% in series [7]; 29.9% in [8]; 29.9% in [9]. Besides, the logP in series [12] is on record as -0.69.
As to `O=[N+]([O-])c1c[nH]cn1`, the “Log BR” value is 2.601 in the series on Rattus norvegicus [1], 2.664 in the series on Rattus norvegicus [4], 2.529 in the series with Rattus norvegicus [5] and 2.664 in the series with Rattus norvegicus [6]. Further, in series [2], the “Log k'” value turned out to be 0. The dose excreted in series [3] is 33.8%; in series [7], 46.1%; in [8], 39.9%; in [9], 46.1%.
Regarding `Cc1ncc([N+](=O)[O-])n1CC(=O)Nc1ncccn1`, the “log(10 × % of dose excreted unchanged in urine)” value in the series on Rattus norvegicus [10] was determined as 2.549. For the same compound, the “Log BR” value with Rattus norvegicus [1] is recorded as 2.59; in the series on Rattus norvegicus [4] it was 2.701; with Rattus norvegicus [5], 2.569; in the series on Rattus norvegicus [6] it was 2.701. In [2], the “Log k'” value is -0.115. Further, the dose excreted turned out to be 35.4% in series [11]; 37.1% in [3]; 42.1% in series [7]; 38.9% in series [8]; 42.1% in [9]. The same compound had a logP in [12] of -0.3.
Regarding `CN1CCN(Cc2ncc([N+](=O)[O-])n2C)CC1`, the “Log BR” value in the series with Rattus norvegicus [1] was 2.658; with Rattus norvegicus [4], 2.658; with Rattus norvegicus [5] it was 2.62; in the series with Rattus norvegicus [6], 2.658. Further, the “Log k'” value in series [2] is listed as 0.014. Besides, the dose excreted turned out to be 41.7% in series [3], 45.5% in series [7], 45.5% in series [8] and 45.5% in [9]. In [12], this compound displayed a logP of -0.33.
Turning to `O=[N+]([O-])c1cnc(/C=C/c2ccc3c(c2)OCO3)n1CCO`, the “Log BR” value with Rattus norvegicus [1], in the series on Rattus norvegicus [4], in the series with Rattus norvegicus [5] and in the series with Rattus norvegicus [6] was 1.529 throughout. In addition, the “Log k'” value in [2] turned out to be 0.659. Moreover, the dose excreted in series [7], in series [8] and in series [9] was 3.4% throughout. This compound also returned a logP in series [12] of 2.03.
Take `Cn1c([N+](=O)[O-])cnc1CO`: the “Log BR” value came out at 2.754 in the series on Rattus norvegicus [1], 2.81 in the series with Rattus norvegicus [4], 2.513 in the series with Rattus norvegicus [5] and 2.782 with Rattus norvegicus [6]. In addition, the “Log k'” value in [2] is on record as -0.11. Further, the dose excreted in series [3] worked out at 32.6%; in series [7] it was 64.9%; in [8] it was 56.8%; in series [9], 60.6%. Further, the logP in series [12] was -0.03.
As to `Cn1c([N+](=O)[O-])cnc1C1CC1`, the “Log BR” value with Rattus norvegicus [1] is 2.113; with Rattus norvegicus [4], 2.113; with Rattus norvegicus [5] it was 1.613; in the series with Rattus norvegicus [6], 2.113. For the same compound, the “Log k'” value in series [2] was found to be 0.455. Besides, the dose excreted in series [3] turned out to be 4.1%; in [7], 12.9%; in series [8], 12.9%; in series [9] it was 12.9%. The compound further yielded a logP in [12] of 1.
As to `Nc1ncc(S(=O)(=O)c2ccc([N+](=O)[O-])cc2)s1`, the “Log BR” value in the series on Rattus norvegicus [1] stood at 2.811; with Rattus norvegicus [4], 2.811; with Rattus norvegicus [5] it was 2.687; in the series with Rattus norvegicus [6], 2.811. The “Log k'” value in [2] is reported as -0.049. Further, the dose excreted amounted to 48.6% in series [3], 64.7% in [7], 64.7% in [8] and 64.7% in series [9]. In [12], the logP was -0.43.
Consider `CCC(CC)C(O)Cn1c([N+](=O)[O-])cnc1C` (stereo not given), for which the “Log BR” value is recorded as 2.713 with Rattus norvegicus [1], 2.713 in the series with Rattus norvegicus [4], 2.561 in the series with Rattus norvegicus [5] and 2.713 with Rattus norvegicus [6]. The “Log k'” value in series [2] is on record as 0.058. Besides, the dose excreted in [3] amounted to 36.4%; in series [7], 51.7%; in [8] it was 51.7%; in [9], 51.7%. The compound further showed a log partition coefficient (logP) in series [12] of -0.08.
As to `Cn1c([N+](=O)[O-])cnc1/C=C(\Oc1ccccc1)C(=O)O`, the “Log BR” value in the series with Rattus norvegicus [1] amounted to 2.28; with Rattus norvegicus [4], 2.337; in the series with Rattus norvegicus [5] it was 1.4; in the series on Rattus norvegicus [6] it was 2.337. Further, the “Log k'” value in series [2] was -0.199. Also, the dose excreted stood at 2.5% in [3], 21.7% in [7], 19% in series [8] and 21.7% in series [9]. The same compound showed a logP in series [12] of -1.
Take `CCN(CC)CCOCCn1c([N+](=O)[O-])cnc1C`: the “Log BR” value in the series with Rattus norvegicus [1] was found to be 2.455; in the series with Rattus norvegicus [4] it was 2.455; in the series with Rattus norvegicus [5], 2.369; in the series on Rattus norvegicus [6], 2.455. In series [2], the “Log k'” value worked out at 0.021. The dose excreted in series [3] was determined as 23.4%; in series [7] it was 28.5%; in series [8], 28.5%; in series [9], 28.5%. The compound further had a logP in [12] of -0.38.
As to `O=[N+]([O-])c1cncn1CCN1CCOCC1` [NIMORAZOLE], the “Log BR” value with Rattus norvegicus [1] was determined as 2.719; in the series with Rattus norvegicus [4], 2.719; in the series on Rattus norvegicus [5] it was 2.639; in the series on Rattus norvegicus [6], 2.719. Moreover, the “Log k'” value in series [2] was found to be 0.188. Moreover, the dose excreted was 43.6% in series [3], 52.4% in [7], 52.4% in series [8] and 52.4% in [9].
Take `O=C1NCCN1c1ncc([N+](=O)[O-])s1` [NIRIDAZOLE]: the “Log BR” value with Rattus norvegicus [1] stood at 1.861; in the series on Rattus norvegicus [4] it was 1.861; with Rattus norvegicus [5], 1.663; in the series on Rattus norvegicus [6], 1.861. Also, the “Log k'” value in series [2] was found to be 0.363. In addition, the dose excreted in [3] amounted to 4.6%; in series [7] it was 7.3%; in series [8], 7.3%; in series [9], 7.3%. In series [12], the logP is 0.92.
Consider `Cc1ncc([N+](=O)[O-])n1CC(O)CCl` (stereo not given) [ORNIDAZOLE], for which, in the series on Rattus norvegicus [10], the “log(10 × % of dose excreted unchanged in urine)” value was determined as 2.068. Further, the “Log BR” value in the series with Rattus norvegicus [1] was 2.471; with Rattus norvegicus [4], 2.625; in the series on Rattus norvegicus [5] it was 2.121; with Rattus norvegicus [6] it was 2.567. The dose excreted in series [11] was determined as 11.7%; in [3], 13.2%; in series [7], 42.1%; in [8] it was 29.6%; in series [9], 36.9%.
